Data taken from ChEMBL document CHEMBL1125291, “New 8-(trifluoromethyl)-substituted quinolones. The benefits of the 8-fluoro group with reduced phototoxic risk” (1992).
Converted amounts (≈) assume the structure as drawn.

What was measured:
Mus musculus [1] = species: Mus musculus; test: Number of mice which show positive phototoxic reaction.; format: functional
Summary of the method: (§1)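 Phototoxic skin reaction test in depilated female CD-1 mice. A single oral dose (gavage) or subcutaneous dose was given, followed 1 h later by 3 h of UVA exposure (320–400 nm). The regimen was repeated for up to 4 consecutive days, with initial doses of 30, 100 and 300 mg/kg. PTD50 was derived by the probit method. The first day of positive reaction and the no-effect dose were taken from the raw data.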

Escherichia coli [2] = test: Minimum inhibitory concentration (MIC) against gram negative bacteria Escherichia coli Vogel.; format: functional; conditions: Escherichia coli; read-out: MIC
Summary of the method: (§2)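 MICs were determined by standard broth microtitration against 11 Gram-positive and Gram-negative organisms, in µg/mL. Values come from duplicate or triplicate experiments and are accurate to ±50%.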

Escherichia coli [3] = test: In vivo efficacy in mouse protection test in Escherichia coli Vogel administered by subcutaneous injection.; format: functional; conditions: Escherichia coli, sc; read-out: PD50
Summary of the method: (§3)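 Acute lethal systemic infections in female Charles River CD-1 mice. A single dose was given at challenge, orally by gavage or by subcutaneous injection. PD50 (median protective dose, mg/kg) was determined.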

Klebsiella pneumoniae = test: Minimum inhibitory concentration (MIC) against gram negative bacteria Klebsiella pneumoniae MGH-2.; format: functional; conditions: Klebsiella pneumoniae; read-out: MIC; summary of the method: as §2
Pseudomonas aeruginosa [4] = test: Minimum inhibitory concentration (MIC) against gram negative bacteria Pseudomonas aeruginosa UI-18.; format: functional; conditions: Pseudomonas aeruginosa; read-out: MIC; summary of the method: as §2
Escherichia coli [5] = test: In vivo efficacy in mouse protection test in Escherichia coli Vogel dose administered orally by gavage.; format: functional; conditions: Escherichia coli, po; read-out: PD50; summary of the method: as §3
Streptococcus pyogenes [6] = test: In vivo efficacy (s.c.) against Streptococcus pyogenes C-203 in mouse protection test; format: functional; conditions: Streptococcus pyogenes, sc; read-out: PD50; summary of the method: as §3
Mus musculus [7] = species: Mus musculus; test: Dose required to induce phototoxic reaction in 50% of mice by probit method at different dosage forms.; format: functional
Mus musculus [8] = species: Mus musculus; test: Dose which has no effect to induce phototoxic reaction in 50% of mice by probit method.; format: functional
Streptococcus pyogenes [9] = test: In vivo efficacy (orally) against Streptococcus pyogenes C-203 in mouse protection test; format: functional; conditions: Streptococcus pyogenes, po; read-out: PD50; summary of the method: as §3
Streptococcus pyogenes [10] = test: Minimum inhibitory concentration (MIC) against gram positive bacteria Streptococcus pyogenes C-203.; format: functional; conditions: Streptococcus pyogenes; read-out: MIC; summary of the method: as §2
[11] = Minimum inhibitory concentration (MIC) against gram negative bacteria Prot. rettgeri M-1771.; format: functional, Providencia rettgeri; conditions: Providencia rettgeri; read-out: MIC; summary of the method: as §2
Staphylococcus aureus [12] = test: Minimum inhibitory concentration (MIC) against gram positive bacteria Staphylococcus aureus UC-76.; format: functional; conditions: Staphylococcus aureus; read-out: MIC; summary of the method: as §2
Enterobacter cloacae = test: Minimum inhibitory concentration (MIC) against gram negative bacteria Enterobacter cloacae MA-2646.; format: functional
Mus musculus [13] = species: Mus musculus; test: Days of the first positive reaction in […] mice.; format: functional; summary of the method: as §1
Escherichia coli [14] = test: Minimum inhibitory concentration (MIC) against gram negative bacteria Escherichia coli H-560.; format: functional; conditions: Escherichia coli; read-out: MIC; summary of the method: as §2
Enterococcus faecalis = test: Minimum inhibitory concentration (MIC) against gram positive bacteria Streptococcus faecalis MGH-2.; format: functional; conditions: Enterococcus faecalis; read-out: MIC; summary of the method: as §2
Mus musculus [15] = test: Maximum tolerance dose was measured for phototoxic skin reaction by po administration; format: functional
Streptococcus pneumoniae [16] = test: Minimum inhibitory concentration (MIC) against gram positive bacteria Streptococcus pneumoniae SV-1.; format: functional; conditions: Streptococcus pneumoniae; read-out: MIC; summary of the method: as §2
Staphylococcus aureus [17] = test: Minimum inhibitory concentration (MIC) against gram positive bacteria Staphylococcus aureus H-228.; format: functional; conditions: Staphylococcus aureus; read-out: MIC; summary of the method: as §2
Pseudomonas aeruginosa [18] = test: In vivo efficacy (orally) against Pseudomonas aeruginosa in mouse protection test; format: functional; conditions: Pseudomonas aeruginosa, po; read-out: PD50; summary of the method: as §3
[19] = Number of mice which show positive phototoxic reaction in 15 mice; format: functional, Mus musculus; summary of the method: as §1
Streptococcus pneumoniae [20] = test: In vivo efficacy (orally) against Streptococcus pneumoniae SV-1 in mouse protection test; format: functional; conditions: Streptococcus pneumoniae, po; read-out: PD50; summary of the method: as §3
Streptococcus pneumoniae [21] = test: In vivo efficacy (s.c.) against Streptococcus pneumoniae SV-1 in mouse protection test; format: functional; conditions: Streptococcus pneumoniae, sc; read-out: PD50; summary of the method: as §3
Pseudomonas aeruginosa [22] = test: In vivo efficacy (s.c.) against Pseudomonas aeruginosa in mouse protection test; format: functional; conditions: Pseudomonas aeruginosa, sc; read-out: PD50; summary of the method: as §3
[23] = Days of the first positive reaction in […] mice; format: functional, Mus musculus
Summary of the method: (§4)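 Depilated female CD-1 mice got a single oral (gavage) or subcutaneous dose, then UVA (320–400 nm) exposure for 3 h starting 1 h post-dose. This was repeated for up to 4 consecutive days. Initial doses were 30, 100 and 300 mg/kg. PTD50 was derived by probit. First day of positive reaction and no-effect dose were taken from the raw data.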

Mus musculus [24] = species: Mus musculus; test: Dose required to induce phototoxic reaction in 50% of mice by […] reactions at different dosage forms; format: functional; summary of the method: as §4
Mus musculus [25] = species: Mus musculus; test: Number of mice which show positive phototoxic reaction in 5 mice; format: functional

NC1CCCN(c2c(F)cc3c(=O)c(C(=O)O)cn(C4CC4)c3c2C(F)(F)F)C1 (stereo not drawn)
No. of pos rxns (Mus musculus [1]): 0 | MIC (Escherichia coli [2]): 0.1 µg/mL (≈ 0.242 µM) | ED50 (Escherichia coli [3]): 3.2 mg/kg | MIC (Klebsiella pneumoniae): 0.2 µg/mL (≈ 0.484 µM) | MIC (Pseudomonas aeruginosa [4]): 1.6 µg/mL (≈ 3.87 µM) | ED50 (Escherichia coli [5]): 11.8 mg/kg | ED50 (Streptococcus pyogenes [6]): 12 mg/kg | PTD50 (Mus musculus [7]): >100 mg/kg | No effect dose (Mus musculus [8]): 100 mg/kg | ED50 (Streptococcus pyogenes [9]): 35 mg/kg | MIC (Streptococcus pyogenes [10]): 0.2 µg/mL (≈ 0.484 µM) | MIC [11]: 0.4 µg/mL (≈ 0.968 µM) | MIC (Staphylococcus aureus [12]): 0.025 µg/mL (≈ 0.0605 µM) | MIC (Enterobacter cloacae): 0.1 µg/mL (≈ 0.242 µM) | Day of first positve reaction (Mus musculus [13]): 0 | MIC (Escherichia coli [14]): 0.1 µg/mL (≈ 0.242 µM) | MIC (Enterococcus faecalis): 0.2 µg/mL (≈ 0.484 µM) | MTD (Mus musculus [15]): 100 mg/kg | MIC (Streptococcus pneumoniae [16]): 0.2 µg/mL (≈ 0.484 µM) | MIC (Staphylococcus aureus [17]): 0.2 µg/mL (≈ 0.484 µM)

NC1CCN(c2c(F)cc3c(=O)c(C(=O)O)cn(C4CC4)c3c2F)C1 (stereo not drawn)
MIC (Escherichia coli [2]): 0.025 µg/mL (≈ 0.0716 µM) | ED50 (Escherichia coli [3]): 0.2 mg/kg | MIC (Klebsiella pneumoniae): 0.025 µg/mL (≈ 0.0716 µM) | MIC (Pseudomonas aeruginosa [4]): 0.1 µg/mL (≈ 0.286 µM) | ED50 (Escherichia coli [5]): 0.9 mg/kg | ED50 (Streptococcus pyogenes [6]): 2.3 mg/kg | PTD50 (Mus musculus [7]): 4.2 mg/kg | ED50 (Pseudomonas aeruginosa [18]): 6.5 mg/kg | No effect dose (Mus musculus [8]): 3 mg/kg | ED50 (Streptococcus pyogenes [9]): 7.5 mg/kg | MIC (Streptococcus pyogenes [10]): 0.05 µg/mL (≈ 0.143 µM) | MIC [11]: 0.1 µg/mL (≈ 0.286 µM) | MIC (Staphylococcus aureus [12]): 0.025 µg/mL (≈ 0.0716 µM) | MIC (Enterobacter cloacae): 0.013 µg/mL (≈ 0.0372 µM) | No. of pos rxns [19]: 15 | Day of first positve reaction (Mus musculus [13]): 3 | MIC (Escherichia coli [14]): 0.003 µg/mL (≈ 0.00859 µM) | ED50 (Streptococcus pneumoniae [20]): 15 mg/kg | MIC (Enterococcus faecalis): 0.1 µg/mL (≈ 0.286 µM) | ED50 (Streptococcus pneumoniae [21]): 5.5 mg/kg | ED50 (Pseudomonas aeruginosa [22]): 3 mg/kg | MTD (Mus musculus [15]): 6 mg/kg | MIC (Streptococcus pneumoniae [16]): 0.1 µg/mL (≈ 0.286 µM) | MIC (Staphylococcus aureus [17]): 0.05 µg/mL (≈ 0.143 µM)

O=C(O)c1cn(C2CC2)c2c(F)c(N3CCNCC3)c(F)cc2c1=O
MIC (Escherichia coli [2]): 0.05 µg/mL (≈ 0.143 µM) | ED50 (Escherichia coli [3]): 0.26 mg/kg | MIC (Klebsiella pneumoniae): 0.05 µg/mL (≈ 0.143 µM) | MIC (Pseudomonas aeruginosa [4]): 0.2 µg/mL (≈ 0.573 µM) | ED50 (Escherichia coli [5]): 0.45 mg/kg | ED50 (Streptococcus pyogenes [6]): 8.9 mg/kg | ED50 (Pseudomonas aeruginosa [18]): 6.6 mg/kg | No effect dose (Mus musculus [8]): 100 mg/kg | ED50 (Streptococcus pyogenes [9]): 33 mg/kg | MIC (Streptococcus pyogenes [10]): 0.8 µg/mL (≈ 2.29 µM) | Day of first positve reaction [23]: 0 | MIC [11]: 0.1 µg/mL (≈ 0.286 µM) | MIC (Staphylococcus aureus [12]): 0.1 µg/mL (≈ 0.286 µM) | PTD50 (Mus musculus [24]): 171 mg/kg | MIC (Enterobacter cloacae): 0.025 µg/mL (≈ 0.0716 µM) | MIC (Escherichia coli [14]): 0.013 µg/mL (≈ 0.0372 µM) | ED50 (Streptococcus pneumoniae [20]): 59 mg/kg | MIC (Enterococcus faecalis): 0.4 µg/mL (≈ 1.15 µM) | ED50 (Streptococcus pneumoniae [21]): 29 mg/kg | ED50 (Pseudomonas aeruginosa [22]): 2.5 mg/kg | MTD (Mus musculus [15]): 100 mg/kg | No. of pos rxns (Mus musculus [25]): 0 | MIC (Streptococcus pneumoniae [16]): 0.8 µg/mL (≈ 2.29 µM) | MIC (Staphylococcus aureus [17]): 0.4 µg/mL (≈ 1.15 µM)
